An excerpt weighted towards active compounds, which were near 1.8% of everything screened.
NPY-Y2 antag = antagonists of human neuropeptide Y receptor Y2; NPY-Y2 expressing cells, antagonist mode; inhibition, % at 2.7 µM; actives 0.99% (n = 140,000); in the data active = inhibition above about 17%;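 note: 0% = vehicle with agonist challenge and 100% = reference antagonist with challenge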
Target sequence (P49146 whole entry, looked up): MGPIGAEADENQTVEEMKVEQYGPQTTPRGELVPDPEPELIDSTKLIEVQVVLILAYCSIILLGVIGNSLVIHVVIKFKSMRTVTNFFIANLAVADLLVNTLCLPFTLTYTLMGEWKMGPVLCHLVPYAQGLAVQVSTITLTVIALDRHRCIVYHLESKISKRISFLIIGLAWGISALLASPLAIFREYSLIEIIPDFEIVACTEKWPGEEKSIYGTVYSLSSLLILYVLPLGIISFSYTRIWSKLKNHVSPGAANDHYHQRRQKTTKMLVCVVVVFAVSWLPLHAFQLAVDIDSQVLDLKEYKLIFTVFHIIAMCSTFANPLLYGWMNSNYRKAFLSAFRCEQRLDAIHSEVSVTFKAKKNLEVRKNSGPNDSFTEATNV
NPY2 pot ag = potentiates or activates human NPY-Y2 receptor. P49146. cells expressing NPY-Y2, potentiator/agonist read-out. activation, % at 3.6 µM. actives 0.45% (n = 220,000); in the data active = activation above about 27%;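 note: cells stimulated with NPY near EC25 plus isoproterenol at EC100; 0% = vehicle plus submaximal agonist and 100% = vehicle plus saturating agonist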
NPY1 pot ag = human NPY-Y1 potentiation or agonism, primary screen; P25929; activation, % at 3.6 µM; actives 0.37% (n = 220,000); AID 1304; NPY-Y1 expressing cells, potentiator/agonist activation; in the data active = activation above about 33%, passing the limit was not always enough;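 note: cells stimulated with NPY at EC10 then isoproterenol at EC100; 0% = low agonist plus stimulus and 100% = saturating agonist plus stimulus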
NPY-Y1 antag = NPY-Y1 (human) receptor antagonism; actives 1% (n = 200,000); HEK293-CNG Y1 cells, membrane potential fluorescence; NPY at EC95, then isoproterenol; inhibition, % at 3.6 µM; AID 1040;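 active = inhibition above the campaign mean inhibition of all tested compounds plus 3 SD, cut at about 20% in these data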;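 note: 0% = DMSO wells given NPY plus isoproterenol and 100% = isoproterenol alone without NPY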
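Test system – HEK293 Y1/CNG channel cell line · Also added – NPY agonist 25 nM, then isoproterenol 1 µM plus Ro 20-1724 25 µM · Compound dosing – one concentration, 3.6 µM, in 0.4% DMSO · Schedule – compound incubation 1 h at room temperature, readout 45 min post-stimulation · Technique – fluorescence, membrane potential probe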
Starred values were filed as active, the others as inactive; . = no result given; ! = a repeat was not active.

SMILES | NPY-Y2 antag | NPY2 pot ag | NPY1 pot ag | NPY-Y1 antag
COc1ccccc1NC(=O)c1cc2cc(Br)ccc2cc1O | . | 86* | 96* | .
COc1ccc(CN(C(=O)c2nsc(Cl)c2Cl)C(C(=O)NC2CCCC2)c2ccc(C)cc2)cc1 (stereo unspecified) | 23* | -17 | -51 | 44*
CC(Sc1nnc(C(F)(F)F)n1C)C(=O)Nc1ccc(S(N)(=O)=O)cc1 (stereo unspecified) | . | 2 | -3 | .
O=C(/C=C/c1cccc2ccccc12)NCCC1=CCCCC1 | 22* | -21 | -50 | 32*
CN1C(=O)c2cccc(N(C)C)c2C1=O | 0 | -3 | -6 | 3
CCCCCCN1CC(C(=O)OCC)C(=O)C1=O (stereo unspecified) | 3 | 1 | 10 | 0
COc1ccc(NC(=O)CCCC2CCCCC2)cc1S(=O)(=O)N1CCCCC1 | 18* | -7 | -17 | 29*
CCCCN(CC(=O)Nc1c(C)cccc1CC)C(=O)SCC | 31* | -13 | -17 | 22*
CCCCCOCC1CC(C/C(C)=N/NC(N)=S)C(=O)O1 (stereo unspecified) | 2 | 11 | -9 | 3
CC(C)C(c1nnnn1C(C)(C)C)N1CCN(c2cccc(Cl)c2)CC1 (stereo unspecified) | 22* | -4 | -14 | 48*
CC(C)C(=O)c1ccc(O)c(O)c1 | . | -11 | 3 | .
COc1ccccc1N1CCN(CC(O)COc2cccc3ccccc23)CC1 (stereo unspecified) | 6 | 66*! | 88* | -7
CC1CCCC(C)N1C(=S)SCC(=O)O (stereo unspecified) | . | 9 | 1 | 2
Nc1nonc1C(=O)NCCNCc1cc(Br)ccc1OCc1ccccc1F | 43* | -21 | -52 | 44*
COc1ccc(CCN2C(=O)NC(NS(=O)(=O)c3ccc(NC(C)=O)cc3)(C(F)(F)F)C2=O)cc1OC (stereo unspecified) | . | -1 | -13 | 2
CC(C)c1ccc(N2CCN(C(=O)c3ccccc3NC(=O)/C=C\C(=O)O)CC2)cc1 | -3 | -16 | -2 | -5
CCOc1ccc(C2CC(c3ccccc3C)n3ncnc3N2)cc1 (stereo unspecified) | 24* | -12 | -13 | 21*
CC(C)(C)c1ccc(Oc2ccc(NC(=O)c3ccco3)cn2)cc1 | . | 58* | 54* | .
CSc1cc(C)c(OCC(=O)Nc2ccc(NC(C)=O)cc2)c(C)c1 | . | 0 | 6 | 2
Cc1ccc(Cl)cc1NC(=S)N(Cc1ccccc1)Cc1cccnc1 | . | -11 | -14 | 9
COCCCNCC(O)COc1cccc2[nH]c(C)cc12 (stereo unspecified) | . | 101* | 108* | -14
CCC[N+](CC#Cc1ccccc1)(CCC)CC(=O)c1ccc(Cl)cc1 | 19* | 3 | 1 | 29*
CC(C)(C)NCC(O)COc1ccccc1C(=O)CCc1ccccc1 (stereo unspecified) | 10 | 102* | 103* | -16
CC1CCC(C(C)C)C(OCC(O)CNC(C)(C)C)C1 (stereo unspecified) | . | 99* | 106* | -6
CCC(=O)Nc1nnc(SCC(=O)NCCc2ccc(OC)c(OC)c2)s1 | . | 8 | -1 | -2
SMILES | NPY-Y2 antag | NPY2 pot ag | NPY1 pot ag | NPY-Y1 antag
COCCNC(=S)N=Nc1c(O)[nH]c2ccc([N+](=O)[O-])cc12 | . | 19 | 4 | .
CC(C)CC(=O)Nc1c2c(nn1-c1ccc(F)cc1)CSC2 | 3 | 100* | 93* | -4
Clc1cccc(Cl)c1CNc1ccc(N2CCCC2)cc1 | . | -1 | -12 | -5
O=c1[nH]c(Cc2ccccn2)nc2scc(-c3ccc(Cl)cc3)c12 | . | 11 | 25 | -8
Cc1[nH]c2ccccc2c1C(=O)CSc1ccc(Cl)cc1 | . | -14 | 10 | -1
Cc1cccc(NC(=O)CSc2nc3ccccc3c3nc(CCc4c(C)n[nH]c4C)nn23)c1 | 1 | 4 | -14 | -2
CC(=O)Nc1ccc(S(=O)(=O)N2CCN(c3nc(NC4CCCC4)c4ccccc4n3)CC2)cc1 | 9 | 32* | -1 | 13
Cc1c[nH]c2cccc(OCC(O)CNC(C)(C)C)c12 (stereo unspecified) | 0 | 104* | 109* | -18
Cc1ccc(S(=O)(=O)N(Cc2ccc(Cl)cc2)c2ccccc2C(=O)NCc2ccco2)cc1 | 32* | -12 | -110 | 29*
Cc1csc2nc(CSc3nc4ccccc4o3)c(Br)n12 | 11 | -20 | -17 | 23*
C=CCN(C(=O)CSc1nc2ccsc2c(=O)n1Cc1ccccn1)c1ccccc1 | . | 3 | 7 | 2
